# CHOP inhibitor = blocks CHOP induction under ER stress; CHO-K1 CHOP-promoter luciferase, tunicamycin-induced, 15-18 h; inhibition, % at 10 µM; 220,000 tested, 3.8% active;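 active means compounds that reduced the stress-induced luciferase reporter signal by more than about 70% of percent inhibition, limit read from the data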
# Dynein transport = blocks dynein driven cargo transport along microtubules | 3617.4 mouse cells, GR-EGFP nuclear translocation imaging; test concentration mostly 20 µM; stimulated with dexamethasone, 1 µM; stronger effect = lower value | z-score, hits read low | 220,000 tested, 0.47% active | AID 1381;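 active means plate z-score of nuclear minus cytoplasmic receptor signal below a set negative limit, without overly bright fluorescence or cell loss, cut at about -3.5 in these data, passing the limit was not always enough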;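 further: z-score of nuclear minus cytoplasmic ring GR-EGFP intensity difference per well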
#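 Buffer or medium: tet-free medium with charcoal-stripped serum / Also added: dexamethasone agonist, 1.0 µM final, for 30 min / Timing: induction 48 h, compound 1 h, agonist 30 min / Measured by: high-content fluorescence imaging after fixation / Read-out: nuclear-to-cytoplasmic GR-EGFP distribution per well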
# b-catenin transl = alters nuclear translocation of beta-catenin in HeLa cells; immunofluorescence imaging; nuclear translocation activity, % at 5 µM; 190,000 tested, 0.3% active;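 active means nuclear translocation activity above 50% at 5 µM, with a well cell count of 50 or more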;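 further: per-cell ratio of nuclear to cytoplasmic median beta-catenin stain intensity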
#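 Technique: fluorescence imaging of beta-catenin antibody stain plus DAPI / Material: human HeLa cell line / Incubation: compound treatment 24 h, 37°C, 5% CO2 / Read-out basis: % activation of per-cell nuclear versus cytoplasmic median beta-catenin signal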
# MT stabilize HCS = microtubule stabilization, imaging screen; HeLa tubulin immunostaining HCS, 24 h; share of cells brighter than vehicle mean+2SD; AID 2205; 200,000 tested, 0.83% active; % tubulin-high responders, % at 10 µM;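 active means plate Z-score above 3 for both tubulin-high and condensed-nucleus cell shares, with cell loss under 80%, at 10 µM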;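 further: anti alpha tubulin signal scored within the nucleus-defined area of each cell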
# Lmaj promast = reduces viability of Leishmania major promastigotes | inhibition, % at 10 µM | resazurin fluorescence viability | 200,000 tested, 9% active | AID 1063; in the data active means inhibition above about 50%;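 further: promastigotes grown with compound for 44 hours at 28 °C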
# Autophagy mod = modulators of autophagy; MEF GFP-LC3 puncta imaging; test concentration mostly 10 µM; calls only at 10 µM (by protocol); 190,000 tested, 0.98% active;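 active means percentage of spot-positive cells more than 3 SD above its plate mean, without a fluorescence outlier flag or 80% toxicity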
# A number is an active result; - = inactive; . = no result given; + = active, no number. Sampled rows, rich in hits. Any-hit rate of the full collection: about 12%.
SMILES,CHOP inhibitor,Dynein transport,b-catenin transl,MT stabilize HCS,Lmaj promast,Autophagy mod
CN(C)CCN(C(=O)/C=C/c1cccs1)c1nc2c(F)cc(F)cc2s1,106,-,.,21,77,-
O=C(NC1CCCCC1)N1CCCc2ccccc21,-,-,-,-,-,-
CC1Cc2cccc3c(O)c(C(=O)c4nn[nH]n4)c(=O)n1c23 (centres undefined),-,-,-,-,-,-
COc1ccc(NC(=S)NC(C)c2ccncc2)cc1OC (centres undefined),-,-,-,-,-,-
Cc1ccc(-c2nnc(SCC(=O)NC3CCS(=O)(=O)C3)nc2-c2ccc(C)cc2)cc1 (centres undefined),-,-,.,-,77.8,-
O=C(CN1CCN(C2CCCCC2)CC1)Nc1ccc(Br)cc1,-,-,-,-,88,-
CCOc1ccc(N/C(N)=N/c2nc(CSc3nnnn3-c3ccccc3)cc(=O)[nH]2)cc1,-,-,-,.,.,.
Nc1[nH]ncc1-c1ccc(Cl)cc1,-,-,-,-,-,+
CCC(=O)N1CCc2cc(Br)cc(S(=O)(=O)NCCN3CCCCC3C)c21 (centres undefined),-,-,-,-,92,-
O=C(NCC(c1cccnc1)N1CCOCC1)c1ccc2c(c1)OCO2 (centres undefined),-,-,-,-,-,-
O=C1NC(CCc2ccccc2)C(=O)N1Cc1ccc(Br)cc1 (centres undefined),-,-,-,-,-,+
O=C(NC1CC1)c1ccc(CN(c2ccccc2)S(=O)(=O)c2ccccc2)cc1,-,-,-,-,58.0,-
c1ccc(-c2noc(CN3CCN(C(c4ccccc4)c4ccccc4)CC3)n2)cc1,-,-,-,-,-,-
CCn1ccnc1CN1CCCC(CO)(Cc2cccc(OC)c2)C1 (centres undefined),-,-,-,-,96,-
CCOC(=O)c1sc(NC(=O)CSc2n[nH]c(-c3ccc(Cl)cc3Cl)n2)c(C#N)c1C,75.3,-,-,-,-,-
O=C(c1ccc(Cl)s1)N1CCN(c2nc3ccccc3s2)CC1,-,-,-,-,-,.
CC1CC(NC(=O)CC#N)CC(C)(C)C1 (centres undefined),-,-,-,.,.,.
CCOC(=O)c1ccc(NC(=O)c2ccccc2[N+](=O)[O-])cc1,-,-,.,-,-,-
O=C1C(c2ccnc3ccccc23)=C(O)c2ccccc21,-,-,-,-,-,+
C#CCn1cc(/C=N/NC(=O)COc2cccc3cccnc23)c2ccccc21,103,-,-,-,58,-
CCOC(=O)c1cc(-c2ccccc2)sc1NC(=O)C(C)C,-,-,-,-,-,-
CC(=O)Nc1ccc(-c2nnn(CC(=O)Nc3ccc4c(c3)OCO4)n2)cc1Cl,-,-,-,-,-,+
COc1ccc(C2C(C#N)=C(N)OC3=C2C(=O)CCC3)cc1Cn1nc(C)c([N+](=O)[O-])c1C (centres undefined),-,-,-,-,93,-
Brc1cccc(CNCCCN2CCOCC2)c1,-,-,-,-,-,-
CCCOc1ccccc1N/C(=N/c1nc(C)cc(C)n1)NC(=O)COc1ccc(OC)cc1,-,-,.,-,97.5,-
SMILES,CHOP inhibitor,Dynein transport,b-catenin transl,MT stabilize HCS,Lmaj promast,Autophagy mod
CCNc1nc(NCC)nc(Oc2ccc(OCc3ccccc3)nn2)n1,-,-,-,-,-,-
COc1ccc(NC(=O)CN2CCC(Cc3ccccc3)CC2)cc1S(=O)(=O)N1CCOCC1,-,-,-,-,-,-
CN(Cc1nc(Cc2cccc(C(F)(F)F)c2)no1)C1CC(C)(C)NC(C)(C)C1,-,-,-,-,-,-
CC(C)CN1C(=O)C(=Nc2cccnc2)c2ccccc21,-,-,-,-,82,-
CC(NC(=O)CSc1ccccc1C(=O)O)C1CC2CCC1C2 (centres undefined),-,-,-,-,-,-
COC(=O)CNc1cccc(C(F)(F)F)c1,-,-,-,-,-,-
CCOc1ccc(C(=O)CC(=O)C(=O)NCCc2ccc(OC)c(OC)c2)cc1,-,-,-,-,60.1,-
COC(=O)c1cn(C(=O)OC)c2ccccc12,-,-,-,-,-,-
O=C(c1ccc(CN2CCc3ccccc3C2)cc1)N1CCN(c2ccc(F)cc2)CC1,.,-,.,-,-,-
CC(=O)/C(CN1CCCCC1)=N\O,-,-,.,-,-,-
CN(C)S(=O)(=O)c1ccc(Cl)c(C(=O)Nc2nc3ccccc3[nH]2)c1,-,-,-,-,-,-
O=C(N/N=C/c1cc(Br)ccc1O)Nc1ccccc1,-,-,-,-,-,-
CC1CC(C)CN(CCOc2ccccc2-c2ccccc2)C1 (centres undefined),93,-,-,-,-,-
CCN1CCN(c2cc(C)c3cc(NC(=O)c4cccc(OC)c4)ccc3n2)CC1,-,-,-,.,.,.
O=C(CCCN1C(=O)/C(=C/c2ccccc2Cl)SC1=S)NNC(=O)c1ccccc1Cl,95,-,-,-,67,-
O=C(Cn1c2ccc(F)cc2c2nc3n(c(=O)c21)CCS3)Nc1ccccc1F,-,-,-,-,-,-
Nc1nonc1C(=O)N/N=C/c1ccc(-c2cccc(C(=O)O)c2)o1,-,-,-,-,-,-
CC(C)N1CC(C(=O)Nc2nc3ccccc3s2)CC1=O (centres undefined),-,-,-,-,-,-
CCOC(=O)/C(=C\c1ccccc1)C(=O)c1cc(C(C)=O)c(Nc2ccccc2)s1,.,-,.,-,100,+
c1ccc(CCn2nnnc2C(c2cccnc2)N2CCN(c3ccccc3)CC2)cc1 (centres undefined),-,-,-,-,96.7,-
CCN(CC)S(=O)(=O)c1cnccc1N1CCN(c2cccc(Cl)c2)CC1,-,-,.,-,100,-
O=Cc1ccccc1OCc1nnsc1Cl,-,-,-,-,-,-
Cc1ccc(S(=O)(=O)N2CCC(C(=O)NCCN3CCCCCC3)CC2)cc1,-,-,-,-,100,-
O=C(NCc1ccc(OC(F)(F)F)cc1)C1CC(c2cccc(F)c2)=NO1 (centres undefined),-,-,-,.,.,.
CCCC(C(=O)Nc1nccs1)c1ccccc1 (centres undefined),-,-,-,-,-,-
SMILES,CHOP inhibitor,Dynein transport,b-catenin transl,MT stabilize HCS,Lmaj promast,Autophagy mod
Cc1nn(-c2ccccc2)c(C)c1/C=N/NC(=O)c1ccccc1NS(=O)(=O)c1cccs1,-,-,-,-,-,-
CC(C)Oc1cccc(C(=O)C2CCCN(Cc3ccc4nonc4c3)C2)c1 (centres undefined),-,-,-,-,83,-
CCn1nc(C(=O)Nc2ccc3nc(C)sc3c2)c2ccccc2c1=O,-,-,-,-,63,-
COCCn1c(-c2ccccc2)nc2ccccc21,-,-,-,-,-,-
Cc1ccc(NS(=O)(=O)c2cc(C(=O)O)ccc2Cl)c(C)c1,-,-,-,-,-,-
O=c1[nH]c(CN2CCN(Cc3ccc4c(c3)OCO4)CC2)nc2ccccc12,-,-,-,-,91,-
Cc1cccc(C)c1NC(=O)c1sc(Cl)nc1C,-,-,-,-,-,-
Cc1ccc(NC(=O)c2cc(N3C(=O)C=CC3=O)ccc2Cl)cc1C,104,-,-,-,-,-

# Screening data deposited in PubChem BioAssay by several laboratories.
